Measured values taken from ChEMBL document CHEMBL2311295 (J Med Chem, 2013).

Assays:
[1] = tested on: HCT-116; test: Cytotoxicity against human HCT116 cells after 72 hrs by phosphatase assay; format: functional, cell-based; conditions: HCT-116, 72 h
Outline: (§1)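 Cells diluted to 30,000 cells/mL in DMEM with 10% FBS and seeded into 96-well plates (100 μL per well), then grown 24 h at 37 °C under 5% CO2. Test agents were made as 1 mM DMSO stocks with 10-fold serial dilutions and tested at six concentrations over 0–1,000 nM or 0–10,000 nM, in duplicate, for 72 h. Acid phosphatase read-out: substrate in 0.1 M NaOAc pH 5.5 with 0.1% Triton X-100, 15 min at 37 °C, stopped with NaOH, A405.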

[2] = tested on: HCT-116; test: Ratio of IC50 for vinblastine-resistant human HCT116/VM46 cells to IC50 for human HCT116 cells; format: functional
Outline: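 Ratio of IC50 in HCT116/VM46 to IC50 in HCT116. Both IC50 values come from the 72 h phosphatase (A405) growth inhibition assay: six concentrations up to 1,000 or 10,000 nM, run in duplicate, averaging 4–16 determinations each.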

[3] = tested on: HCT-116/VM46; test: Cytotoxicity against vinblastine-resistant human HCT116/VM46 cells after 72 hrs by phosphatase assay; format: functional, cell-based; conditions: HCT-116/VM46, 72 h
Outline: as §1, with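 “A405. IC50 is the mean of 4–16 determinations.” for “A405.”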

[4] = tested on: HCT-116/VM46; test: Ratio of vinblastine IC50 to compound IC50 for vinblastine-resistant human HCT116/VM46 cells; format: functional
Outline: (§2)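 Both IC50 values come from the 72 h acid phosphatase (A405) proliferation assay: six concentrations over 0–1,000 or 0–10,000 nM, with each value the mean of 4–16 determinations.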

[5] = tested on: HCT-116; test: Ratio of vinblastine IC50 to compound IC50 for human HCT116 cells; format: functional; outline: as §2
[6] = target: Tubulin (Sus scrofa) (UniProt P02554+P02550); test: Displacement of [3H]-vinblastine from pig tubulin at 7.2 x 10^-5 M after 60 mins; format: protein assay
Chain of Tubulin (Sus scrofa) (P02550 whole entry, looked up): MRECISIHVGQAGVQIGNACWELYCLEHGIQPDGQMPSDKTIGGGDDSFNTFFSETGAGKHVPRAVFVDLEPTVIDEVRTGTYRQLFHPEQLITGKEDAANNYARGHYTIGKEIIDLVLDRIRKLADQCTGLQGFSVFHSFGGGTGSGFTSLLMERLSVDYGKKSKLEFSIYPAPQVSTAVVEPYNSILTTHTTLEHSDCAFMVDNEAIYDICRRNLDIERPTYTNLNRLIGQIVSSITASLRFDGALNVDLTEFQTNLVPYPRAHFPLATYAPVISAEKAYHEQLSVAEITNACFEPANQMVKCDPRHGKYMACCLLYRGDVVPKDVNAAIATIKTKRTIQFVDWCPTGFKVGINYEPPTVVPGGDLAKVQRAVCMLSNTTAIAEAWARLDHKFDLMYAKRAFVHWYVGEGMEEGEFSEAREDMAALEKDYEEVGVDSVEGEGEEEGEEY
Chain of Tubulin (Sus scrofa) (P02554 whole entry, looked up): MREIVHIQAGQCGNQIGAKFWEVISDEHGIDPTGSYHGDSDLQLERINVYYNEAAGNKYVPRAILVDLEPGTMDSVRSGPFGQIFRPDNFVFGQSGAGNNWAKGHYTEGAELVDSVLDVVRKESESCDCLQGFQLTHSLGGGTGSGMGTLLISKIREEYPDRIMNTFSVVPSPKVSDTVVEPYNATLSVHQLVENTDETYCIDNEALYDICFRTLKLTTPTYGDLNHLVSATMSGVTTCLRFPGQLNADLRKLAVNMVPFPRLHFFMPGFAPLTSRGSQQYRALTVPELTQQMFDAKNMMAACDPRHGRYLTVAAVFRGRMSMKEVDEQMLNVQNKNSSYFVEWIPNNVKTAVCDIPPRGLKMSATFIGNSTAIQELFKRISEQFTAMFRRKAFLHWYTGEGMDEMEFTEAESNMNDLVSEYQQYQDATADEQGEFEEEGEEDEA
Outline: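 Purified porcine tubulin (100 µL tubulin solution diluted with 850 µL general tubulin buffer) preincubated with 25 µL of 7.2 × 10⁻⁵ M ³H-vinblastine, 15 min at 37 °C. Then 25 µL of 7.2 × 10⁻⁵ M unlabeled test alkaloid added, incubation continued 60 min. Displacement of bound ³H-vinblastine measured by a previously described procedure.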

CC[C@]1(NC(=O)N2CCCCC2)C[C@H]2CN(CCc3c([nH]c4ccccc34)[C@@](C(=O)OC)(c3cc4c(cc3OC)N(C)[C@H]3[C@@](O)(C(=O)OC)[C@H](OC(C)=O)[C@]5(CC)C=CCN6CC[C@]43[C@@H]65)C2)C1
IC50 [1]: 0.0039 µM
Ratio IC50 [2]: 10
IC50 [3]: 0.05 µM

CCNC(=O)N[C@@]1(CC)C[C@H]2CN(CCc3c([nH]c4ccc(F)cc34)[C@@](C(=O)OC)(c3cc4c(cc3OC)N(C)[C@H]3[C@@](O)(C(=O)OC)[C@H](OC(C)=O)[C@]5(CC)C=CCN6CC[C@]43[C@@H]65)C2)C1
IC50 [1]: 0.00062 µM
Ratio IC50 [4]: 10
IC50 [3]: 0.07 µM
Ratio IC50 [5]: 10

CC[C@]1(NC(=O)NC)C[C@H]2CN(CCc3c([nH]c4ccccc34)[C@@](C(=O)OC)(c3cc4c(cc3OC)N(C)[C@H]3[C@@](O)(C(=O)OC)[C@H](OC(C)=O)[C@]5(CC)C=CCN6CC[C@]43[C@@H]65)C2)C1
IC50 [1]: 0.00082 µM
IC50 [3]: 0.53 µM
Ratio IC50 [5]: 10

CC[C@]1(NC(=S)NC2CCCCC2)C[C@H]2CN(CCc3c([nH]c4ccccc34)[C@@](C(=O)OC)(c3cc4c(cc3OC)N(C)[C@H]3[C@@](O)(C(=O)OC)[C@H](OC(C)=O)[C@]5(CC)C=CCN6CC[C@]43[C@@H]65)C2)C1
IC50 [1]: 0.02 µM
Ratio IC50 [2]: 26
IC50 [3]: 0.52 µM

CC[C@]1(O)C[C@H]2CN(CCc3c([nH]c4ccc(F)cc34)[C@@](C(=O)OC)(c3cc4c(cc3OC)N(C)[C@H]3[C@@](O)(C(=O)OC)[C@H](OC(C)=O)[C@]5(CC)C=CCN6CC[C@]43[C@@H]65)C2)C1
Ratio IC50 [5]: 8

CC[C@]1(NC(=O)Nc2cccc(OC)c2)C[C@H]2CN(CCc3c([nH]c4ccccc34)[C@@](C(=O)OC)(c3cc4c(cc3OC)N(C)[C@H]3[C@@](O)(C(=O)OC)[C@H](OC(C)=O)[C@]5(CC)C=CCN6CC[C@]43[C@@H]65)C2)C1
IC50 [1]: 0.00077 µM
IC50 [3]: 0.08 µM
Ratio IC50 [5]: 10

CC[C@]1(NC(=O)NC(C)C)C[C@H]2CN(CCc3c([nH]c4ccccc34)[C@@](C(=O)OC)(c3cc4c(cc3OC)N(C)[C@H]3[C@@](O)(C(=O)OC)[C@H](OC(C)=O)[C@]5(CC)C=CCN6CC[C@]43[C@@H]65)C2)C1
IC50 [1]: 0.0057 µM
IC50 [3]: 0.53 µM
Ratio IC50 [5]: 10

CC[C@]1(NC(=O)N(C)C)C[C@H]2CN(CCc3c([nH]c4ccccc34)[C@@](C(=O)OC)(c3cc4c(cc3OC)N(C)[C@H]3[C@@](O)(C(=O)OC)[C@H](OC(C)=O)[C@]5(CC)C=CCN6CC[C@]43[C@@H]65)C2)C1
inhibition [6]: 45.1%
IC50 [1]: 0.0028 µM
Ratio IC50 [2]: 10
IC50 [3]: 0.08 µM

CC[C@]1(NC(=O)NC2CC2)C[C@H]2CN(CCc3c([nH]c4ccccc34)[C@@](C(=O)OC)(c3cc4c(cc3OC)N(C)[C@H]3[C@@](O)(C(=O)OC)[C@H](OC(C)=O)[C@]5(CC)C=CCN6CC[C@]43[C@@H]65)C2)C1
IC50 [1]: 0.00073 µM
IC50 [3]: 0.085 µM
Ratio IC50 [5]: 10

CC[C@]1(NC(=O)Nc2ccccc2OC)C[C@H]2CN(CCc3c([nH]c4ccccc34)[C@@](C(=O)OC)(c3cc4c(cc3OC)N(C)[C@H]3[C@@](O)(C(=O)OC)[C@H](OC(C)=O)[C@]5(CC)C=CCN6CC[C@]43[C@@H]65)C2)C1
IC50 [1]: 0.00077 µM
IC50 [3]: 0.065 µM
Ratio IC50 [5]: 10

CCNC(=O)N[C@@]1(CC)C[C@H]2CN(CCc3c([nH]c4ccccc34)[C@@](C(=O)OC)(c3cc4c(cc3OC)N(C)[C@H]3[C@@](O)(C(=O)OC)[C@H](OC(C)=O)[C@]5(CC)C=CCN6CC[C@]43[C@@H]65)C2)C1
IC50 [1]: 0.00073 µM
IC50 [3]: 0.09 µM
Ratio IC50 [5]: 10

CCCNC(=O)N[C@@]1(CC)C[C@H]2CN(CCc3c([nH]c4ccccc34)[C@@](C(=O)OC)(c3cc4c(cc3OC)N(C)[C@H]3[C@@](O)(C(=O)OC)[C@H](OC(C)=O)[C@]5(CC)C=CCN6CC[C@]43[C@@H]65)C2)C1
IC50 [1]: 0.0027 µM
IC50 [3]: 0.22 µM
Ratio IC50 [5]: 10

CC[C@]1(NC(=O)Nc2ccc(Cl)cc2)C[C@H]2CN(CCc3c([nH]c4ccccc34)[C@@](C(=O)OC)(c3cc4c(cc3OC)N(C)[C@H]3[C@@](O)(C(=O)OC)[C@H](OC(C)=O)[C@]5(CC)C=CCN6CC[C@]43[C@@H]65)C2)C1
IC50 [1]: 0.0067 µM
IC50 [3]: 0.59 µM

CC[C@]1(NC)C[C@H]2CN(CCc3c([nH]c4ccccc34)[C@@](C(=O)OC)(c3cc4c(cc3OC)N(C)[C@H]3[C@@](O)(C(=O)OC)[C@H](OC(C)=O)[C@]5(CC)C=CCN6CC[C@]43[C@@H]65)C2)C1
IC50 [1]: 0.06 µM
IC50 [3]: 8.5 µM

CC[C@]1(NC(=O)Nc2ccc(-c3ccccc3)cc2)C[C@H]2CN(CCc3c([nH]c4ccccc34)[C@@](C(=O)OC)(c3cc4c(cc3OC)N(C)[C@H]3[C@@](O)(C(=O)OC)[C@H](OC(C)=O)[C@]5(CC)C=CCN6CC[C@]43[C@@H]65)C2)C1
inhibition [6]: 48.5%
IC50 [1]: 0.0069 µM
IC50 [3]: 0.47 µM

CC[C@]1(OC(=O)N(C)C)C[C@H]2CN(CCc3c([nH]c4ccccc34)[C@@](C(=O)OC)(c3cc4c(cc3OC)N(C)[C@H]3[C@@](O)(C(=O)OC)[C@H](OC(C)=O)[C@]5(CC)C=CCN6CC[C@]43[C@@H]65)C2)C1
IC50 [1]: 4.7 µM
IC50 [3]: 9.1 µM
